High-throughput results deposited in PubChem BioAssay by several laboratories.
The list is not random: actives were taken first. Their share in the collection is about 2.6%.
LMPTP inh: LMPTP phosphatase inhibitors, primary screen, biochemical, fluorescence intensity, uHTS. Low molecular weight phosphotyrosine protein phosphatase (Homo sapiens), P24666. recombinant LMPTP-A, OMFP fluorogenic substrate. inhibition, % at 20 µM. actives 0.22% (n = 360,000). AID 651560, 2012;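 active = compounds that cut the enzyme signal by at least half of the control window in the single-dose screen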;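 note: plate controls were DMSO wells with enzyme plus substrate for no effect and substrate without enzyme for full effect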
Target sequence (P24666 whole entry, looked up): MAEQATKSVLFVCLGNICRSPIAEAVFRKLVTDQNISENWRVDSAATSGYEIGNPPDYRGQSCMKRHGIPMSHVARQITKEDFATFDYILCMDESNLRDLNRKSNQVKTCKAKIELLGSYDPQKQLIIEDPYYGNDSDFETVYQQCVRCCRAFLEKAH
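Assay system: LMPTP-A phosphatase enzyme | Input: 0.625 nM enzyme | Also added: Fluorogenic phosphatase substrate OMFP at 400 µM final | Compound dosing: One test concentration per compound, 20 µM, with 3% DMSO overall | Schedule: 50 min enzyme reaction at room temperature, protected from light | Signal: Fluorescence intensity | Benchmarks: no-enzyme and uninhibited controls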
rCAG RNA binder: binders of r(CAG) RNA repeats, primary screen, biochemical, fluorescence; r(CAG) RNA repeat, TO-PRO-1 dye displacement fluorescence; inhibition, % at 3 µM; actives 1.3% (n = 370,000); AID 651821, 2012;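 active = inhibition above the plate cutoff, the mean of all test compounds on that plate plus 3 SD, cut at about 35% in these data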;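 note: 0% = DMSO alone and 100% = 100 µM mitoxantrone as full dye displacement; higher means more dye released from RNA so lower well fluorescence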
STEP inh: STEP phosphatase inhibitors, primary screen, biochemical, fluorescence intensity, uHTS. Tyrosine-protein phosphatase non-receptor type 5 (Homo sapiens), P54829. recombinant STEP, OMFP fluorogenic substrate. inhibition, % at 20 µM. actives 0.25% (n = 360,000);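 active = inhibition at 20 µM, scaled per plate between control wells, above about 37%, limit read from the data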;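 note: 0% = DMSO with enzyme and substrate and 100% = substrate only without enzyme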
Target sequence (P54829 whole entry, looked up): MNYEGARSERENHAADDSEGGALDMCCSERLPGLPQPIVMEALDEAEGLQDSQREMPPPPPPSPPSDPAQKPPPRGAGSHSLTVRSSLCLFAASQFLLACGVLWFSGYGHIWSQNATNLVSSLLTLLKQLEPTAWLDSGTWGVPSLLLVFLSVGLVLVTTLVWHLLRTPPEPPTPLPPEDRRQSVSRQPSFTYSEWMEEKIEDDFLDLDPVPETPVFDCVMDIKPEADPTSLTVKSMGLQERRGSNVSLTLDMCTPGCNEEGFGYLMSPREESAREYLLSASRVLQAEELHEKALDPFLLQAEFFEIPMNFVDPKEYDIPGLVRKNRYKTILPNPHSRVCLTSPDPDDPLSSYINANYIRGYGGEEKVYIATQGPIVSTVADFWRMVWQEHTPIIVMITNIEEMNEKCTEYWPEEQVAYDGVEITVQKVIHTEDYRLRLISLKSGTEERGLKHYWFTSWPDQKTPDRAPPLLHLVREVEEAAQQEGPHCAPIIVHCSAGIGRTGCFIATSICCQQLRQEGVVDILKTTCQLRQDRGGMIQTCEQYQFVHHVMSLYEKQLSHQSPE
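System: STEP phosphatase, cell-free reaction; Buffer or medium: Bis-Tris pH 6.0 buffer with DTT, detergent; Incubation: 20 min at room temperature, dark; Measured by: fluorescence, 480/540 nm.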
NadD block: inhibitors of S. aureus NadD, primary screen, biochemical, colorimetric, uHTS; inhibition, % at 20 µM; Nicotinate-nucleotide adenylyltransferase NadD (Staphylococcus aureus N315); actives 0.78% (n = 360,000); purified NadD enzyme, colorimetric absorbance read-out; in the data active = inhibition above about 26%
Scp1 inh: Scp-1 phosphatase inhibitors, primary screen, biochemical, colorimetric, uHTS; actives 0.88% (n = 340,000); AID 493091, 2011; Recombinant Scp1, phosphopeptide, malachite green phosphate absorbance; inhibition, % at 20 µM;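 active = inhibition above about 50% at 20 µM, limit read from the data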;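 note: plate controls were DMSO wells with enzyme for no effect and wells lacking enzyme for full effect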
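assay system = SCP-1 phosphatase catalytic domain, residues 76-261 | buffer or medium = 50 mM Tris acetate pH 5.5, 0.005% Tween-20, 10 mM MgCl2 | incubation = enzyme reaction 45 min at room temperature, colour 5 min, stabilisation 30 min | signal = Phosphate-binding colour reagent, absorbance read at 630 nm | measure = % inhibition at 20 µM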
NadD conf: inhibitors of S. aureus NadD, confirmation, biochemical, colorimetric, single concentration. actives 13% (n = 2,000). shares compounds with NadD block. AID 624309, 2012. inhibition, % at 20 µM. purified S. aureus NadD, colorimetric enzyme assay; in the data active = inhibition mostly above about 42%, no sharp cut-off; inactive = mostly below about 42%
rCAG binder conf: small molecules binding CAG repeat RNA – biochemical, fluorescence, confirmation; inhibition, % at 3 µM; shares compounds with rCAG RNA binder; actives 70% (n = 4,300); r(CAG) RNA repeat, TO-PRO-1 dye displacement fluorescence;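 active = inhibition above a per-plate cutoff, the mean inhibition of sample wells plus 3 SD, cut at about 35% in these data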;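 note: loss of TO-PRO-1 fluorescence as compound displaces dye from 1x1 AA loop RNA; 0% = DMSO only wells and 100% = 100 µM mitoxantrone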
DNA CAG counter: displacement of TO-PRO-1 from CAG DNA duplex, counter-screen for rCAG RNA repeat binder project, biochemical, fluorescence, TO-PRO-1 dye, d(CAG) DNA oligo; shares compounds with rCAG RNA binder; d(CAG) DNA oligo TO-PRO-1 dye displacement; inhibition, % at 3 µM; actives 94% (n = 4,300); AID 652068, 2013;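 active = inhibition above its plate's cutoff, the mean test-well inhibition plus 3 SD, cut at about 4.8% in these data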;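 note: 0% = DNA dye mix with DMSO and 100% = 100 µM mitoxantrone; hits displace the dye from DNA and so lower well fluorescence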
Active calls of the source: *; . = no result given.

SMILES	LMPTP inh	rCAG RNA binder	STEP inh	NadD block	Scp1 inh	NadD conf	rCAG binder conf	DNA CAG counter
COc1ccc(OC)c(S(=O)(=O)N2CCC(c3cn4ccccc4n3)CC2)c1	.	7	.	.	.	.	.	.
C/C=C/C(=O)N1CCC(C(=O)NC2CCCc3ccccc32)CC1 (centres undefined)	.	2	.	.	.	.	.	.
C/C(=C/c1[nH]c(N)[n+](CC2CC2)c1Cc1ccccc1)Cn1[nH]c(=O)n(-c2ccccc2)c1=O	.	6	.	.	.	.	.	.
COc1ccc(/C=N\NC(=O)c2ccccc2F)cc1COc1ccc(F)cc1	1	-4	0	-3	-10	.	.	.
CCc1ccc(NC(=O)C(C)OC(=O)c2ccc(NS(=O)(=O)c3ccc(C)c([N+](=O)[O-])c3)cc2)cc1 (centres undefined)	4	85*	-1	45*	-7	46*	82*	48*
Cc1[nH]n(-c2ccccc2)c(=O)c1/C=N/c1nn[nH]n1	0	3	-3	1	-3	.	.	.
O=C(COc1ccccc1)NCC(=O)N/N=C/C=C/c1ccccc1	-2	1	-5	-1	-7	.	.	.
COc1ccc(-c2csc(Nc3ccc(S(=O)(=O)Nc4cc(OC)nc(OC)n4)cc3)n2)cc1	5	90*	-8	28*	-12	42	90*	57*
O=[N+]([O-])c1cc(Cl)c(O)c2ncccc12	25	9	6	12	-9	.	.	.
CC1=C(C(=O)Nc2ccccc2)C(c2ccc(C)o2)n2c(s/c(=C\c3ccco3)c2=O)=N1 (centres undefined)	4	38*	4	34*	3	3	12	7.1*
C/C(=N\Nc1nc(-c2cc(C)ccc2C)cs1)c1cc2c(ccc3ccccc32)oc1=O	2	47*	1	48*	15	4	45*	23*
CSc1nc(SCC(=O)O)c2sc3nc(-c4ccccc4)c4c(c3c2n1)CCC4	95*	39*	97*	28*	60*	0	63*	38*
O=C(COc1ccccc1Cl)NC(=S)Nc1cccc(NC(=O)c2ccccc2Cl)c1	4	-2	-1	3	26	.	.	.
O=C(O)CSc1cc(C(=O)c2ccccc2O)cn2c(=O)c3c(-c4ccccc4)csc3nc12	16	53*	5	38*	18	57*	90*	74*
CCOc1ccc(NC(=S)N2CCC(C(N)=O)CC2)cc1	-1	-2	0	3	-2	.	.	.
Cc1ccc(C(=O)Nc2cccc([N+](=O)[O-])c2)cc1S(=O)(=O)Nc1ccc(NC(=O)c2ccccc2)cc1	4	55*	-3	42*	-9	38*	41*	21*
Cc1cc(C)c(S(=O)(=O)Nc2cc(SCC(=O)O)c(O)c3ccccc23)cc1C	.	.	.	.	8	.	.	.
C#CCNC(=O)C[C@H]1C(=O)N(Cc2ccc(OC)cc2)C2=CCCCC[C@@]21C(=O)OC	.	0	.	.	.	.	.	.
COc1ccc(-c2csc(NC(=O)c3ccccc3NS(=O)(=O)c3ccc(C)cc3)n2)cc1	3	85*	0	42*	-12	51*	95*	82*
CN1Cc2nnn(Cc3ccccc3)c2-c2cc(N3CCCCC3)ccc2S1(=O)=O	.	4	.	.	.	.	.	.
CC(C(=O)N(C)C1CCS(=O)(=O)C1)N1C(=O)/C(=C/c2ccco2)SC1=S (centres undefined)	1	22	3	5	23	.	.	.
CN(CCC#N)C(=O)COC(=O)c1c2c(nc3ccccc13)/C(=C/c1ccco1)CC2	59*	69*	3	50*	78*	58*	52*	28*
Cc1cccc2sc(NNC(=O)c3ccc(S(=O)(=O)N4CC(C)CC(C)C4)cc3)nc12 (centres undefined)	2	66*	-2	58*	-8	54*	63*	30*
CC1=NN(c2ccc(C)c(C)c2)C(=O)C1C(c1cccc(O)c1)C1C(=O)N(c2ccc(C)c(C)c2)N=C1C (centres undefined)	6	70*	2	37*	6	61*	78*	37*
CCNc1ccc(Br)cc(C(=O)/C=C/c2ccc3c(c2)OCO3)c1=O	54*	39*	4	52*	6	25	36*	18*
SMILES	LMPTP inh	rCAG RNA binder	STEP inh	NadD block	Scp1 inh	NadD conf	rCAG binder conf	DNA CAG counter
CCN(CC)C(=O)CC[C@H]1CC[C@]2(CCCN(C3CCCCC3)C2)O1	.	3	.	.	.	.	.	.
COc1ccc(-c2nc3ccc(Br)cn3c2Cc2cccc(F)c2)cc1OC	2	15	0	12	.	.	.	.
O=[N+]([O-])c1cc(/C=N/Nc2nc(N3CCOCC3)nc(N3CCOCC3)n2)ccc1Cl	-1	-1	1	3	1	.	.	.
Cc1ccc2nc(NNC(=O)c3ccc(S(=O)(=O)N4CCc5ccccc5C4)cc3)sc2c1	2	51*	2	59*	10	56*	60*	29*
CC(=O)N1CCc2c1cccc2S(=O)(=O)NC(CC(C)C)C(=O)Nc1ccc(F)cc1Cl (centres undefined)	.	8	.	.	.	.	.	.
C[C@@H]1OCN(C)[C@H]2C[C@H]3c4[nH]c5cccc(-c6ccccc6)c5c4CCN3C[C@@H]12	.	5	.	.	.	.	.	.
COC(=O)[C@]12C[C@H](CC(=O)NCCCCc3ccccc3)C(=O)N(CCC3=CCCCC3)C1=C[C@H](C(C)C)O[C@@H]2C1CC1	.	6	.	.	.	.	.	.
Nc1c(C(=O)Nc2ccc(Br)cc2)sc2nc(-c3ccco3)ccc12	7	51*	-1	51*	9	10	37*	20*
CC(=O)c1ccc(NS(=O)(=O)c2ccc(C)cc2)cc1	1	1	-3	6	19	.	.	.
C#CCCN([C@@H](CC(C)C)C(=O)OC)S(=O)(=O)c1ccc(F)cc1Br	.	-3	.	.	.	.	.	.
CC(C)N1CCCCC(NC(=O)c2cccc(C(F)(F)F)c2)C1=O (centres undefined)	.	-1	.	.	.	.	.	.
